Where “and” joins values, the source holds several entries; their conditions need not be identical. Identical values can stand only once. Like-named read-outs stand apart in the source and are kept apart here.

The values that follow come from paper PMC6911266 (Nature, 2019).

Data set [1] addresses T1, PfCRT 7G8 (Plasmodium falciparum, UniProt W7FI62).
T1 sequence (W7FI62 1-424): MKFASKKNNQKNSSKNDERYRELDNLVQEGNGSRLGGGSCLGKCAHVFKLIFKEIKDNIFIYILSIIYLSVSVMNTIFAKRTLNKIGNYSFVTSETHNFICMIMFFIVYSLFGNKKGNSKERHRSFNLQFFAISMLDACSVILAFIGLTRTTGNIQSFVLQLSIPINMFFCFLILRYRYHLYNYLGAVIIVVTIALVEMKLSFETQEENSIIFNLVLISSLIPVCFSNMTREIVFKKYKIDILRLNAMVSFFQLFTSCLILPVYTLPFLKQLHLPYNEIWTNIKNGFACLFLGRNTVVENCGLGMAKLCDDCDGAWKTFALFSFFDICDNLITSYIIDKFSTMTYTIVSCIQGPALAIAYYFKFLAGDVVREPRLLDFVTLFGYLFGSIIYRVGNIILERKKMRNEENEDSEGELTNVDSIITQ
The data set is described as follows: Scintillation proximity assay. Format: binding. To be noted: for competition of [3H]-Arg binding (in words): 125 nM [3H]-Arg, 1 μM CQ or PPQ, 0.1 μM amodiaquine, 1 mM Arg, Lys or Leu.

Data set [2] has as its target T1, PfCRT 7G8. It counts as biochemical.
Data set [3] deals with P. falciparum 7G8^7G8 parasite line. Briefly: Parasite drug susceptibility assay. It counts as cell-based, Plasmodium falciparum. As to conditions: 72 h, asynchronous asexual blood stages. Put shortly: (§1)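 Asynchronous asexual blood-stage parasites were seeded at 0.3% parasitemia and 1% hematocrit into 2-fold, 10-point test compound dilutions. Incubation was 72 h at 37°C under 5% O2/5% CO2/90% N2. Final parasitemia was read by flow cytometry. IC50 came from nonlinear regression, 4 independent assays in duplicate, with two-tailed Mann-Whitney U tests.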

Data set [4] relates to P. falciparum 7G8^7G8+F145I parasite line. Briefly: Parasite drug susceptibility assay. It counts as cell-based, Plasmodium falciparum. To be noted: 72 h, asynchronous asexual blood stages. The essentials:
as §1

For data set [5], the system named is P. falciparum 7G8^7G8+C350R parasite line. The data set is described as follows: Parasite drug susceptibility assay. To be noted: 72 h, asynchronous asexual blood stages. Format: cell-based, Plasmodium falciparum. The essentials:
as §1

Data set [6] relates to P. falciparum Dd2^Dd2 parasite line. The data set is described as follows: Parasite drug susceptibility assay. It counts as cell-based, Plasmodium falciparum. To be noted: 72 h, asynchronous asexual blood stages. Put shortly: as §1
For data set [7], the system named is P. falciparum WT (3D7) parasite line. Briefly: Parasite drug susceptibility assay. As to conditions: 72 h, asynchronous asexual blood stages. It counts as cell-based, Plasmodium falciparum. The essentials: as §1
For a further data set, the target named is T2, PfCRT 7G8+C289A (Plasmodium falciparum, UniProt W7FI62, C289A).
T2 sequence (W7FI62 1-424 C289A): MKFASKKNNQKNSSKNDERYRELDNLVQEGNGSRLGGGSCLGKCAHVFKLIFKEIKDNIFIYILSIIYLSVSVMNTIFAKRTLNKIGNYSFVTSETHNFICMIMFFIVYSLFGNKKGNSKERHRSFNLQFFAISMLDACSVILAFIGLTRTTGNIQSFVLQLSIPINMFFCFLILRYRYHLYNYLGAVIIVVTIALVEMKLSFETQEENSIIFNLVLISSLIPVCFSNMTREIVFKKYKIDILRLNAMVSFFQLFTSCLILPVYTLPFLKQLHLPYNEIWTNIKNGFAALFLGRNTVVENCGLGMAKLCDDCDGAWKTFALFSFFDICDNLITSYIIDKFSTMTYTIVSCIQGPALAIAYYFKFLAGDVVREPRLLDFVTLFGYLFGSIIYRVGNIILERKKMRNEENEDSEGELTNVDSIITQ
The data set is described as follows: Transport. Format: biochemical. To be noted: read-out: IC50 (concentration yielding half-maximal reduction of [3H]-CQ transport); 100 nM [3H]-CQ, 1 min. Put shortly:
(§2)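 Proteoliposomes with the PfCRT variant (40 ng PfCRT per assay) have a lumen of 100 mM KPi, pH 7.5, with 2 mM β-mercaptoethanol. They are diluted into 100 mM Tris/Mes, pH 5.5, with 100 nM [3H]-CQ (5.45 Ci/mmol) and increasing β-mercaptoethanol, and uptake runs for 1 min. Values are corrected for mock uptake on nitrocellulose filters and for control liposomes lacking PfCRT. IC50 is the β-mercaptoethanol concentration halving transport.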

Another data set has as its target T3, PfCRT 7G8+C301A (Plasmodium falciparum, UniProt W7FI62, C301A).
T3 sequence (W7FI62 1-424 C301A): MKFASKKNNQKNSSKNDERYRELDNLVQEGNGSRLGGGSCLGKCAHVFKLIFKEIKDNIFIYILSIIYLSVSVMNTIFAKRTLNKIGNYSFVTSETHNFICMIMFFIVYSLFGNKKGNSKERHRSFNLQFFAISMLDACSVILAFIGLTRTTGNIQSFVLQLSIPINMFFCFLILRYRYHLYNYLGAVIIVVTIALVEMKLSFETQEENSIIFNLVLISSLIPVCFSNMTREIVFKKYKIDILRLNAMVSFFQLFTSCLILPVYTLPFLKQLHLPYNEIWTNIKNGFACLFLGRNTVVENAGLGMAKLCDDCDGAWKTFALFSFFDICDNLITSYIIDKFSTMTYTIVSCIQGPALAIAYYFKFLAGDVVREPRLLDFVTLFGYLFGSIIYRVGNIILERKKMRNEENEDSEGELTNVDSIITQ
The data set is described as follows: Transport. Format: biochemical. The essentials: as §2

Data set [8] addresses T4, Plasmodium falciparum chloroquine resistance transporter PfCRT, 7G8 isoform (Plasmodium falciparum (isolate 7G8), UniProt W7FI62). Briefly: radioligand binding.
For data set [9], the target named is T4, Plasmodium falciparum chloroquine …. Briefly: radioligand binding. The source holds these as a separate data set.
Data set [10] has the same target. The data set is described as follows: radioligand binding. This is another data set of the same source.
Substrate in data set [11]: N=C(N)NCCC[C@H](N)C(=O)O
Briefly: cells, lysate or membranes named.

The mark [12] stands for this setting: read-out: IC50 (concentration yielding half-maximal reduction of [3H]-CQ transport), 100 nM [3H]-CQ, 1 min.

With `N=C(N)NCCC[C@H](N)C(=O)O` [Arg, arginine], the “competition of [3H]-Arg binding (in words)” value (“competition” for short) at PfCRT 7G8 [1] is listed as “effectively competed”. Besides, the EC50 at PfCRT 7G8 [1] (half-maximal binding constant (EC50) of [3H]-Arg binding, SPA, isotopic dilution of 125 nM [3H]-Arg with non-radiolabeled Arg) was ~400 µM and 397 µM. Also, the “Vmax, transport in proteoliposomes” value at PfCRT 7G8 [2] (initial rates over 3 s, Michaelis-Menten fit) was 190 nmol/mg/min. For the same molecule, the “time course of uptake (in words)” value on PfCRT 7G8 [2] (pH gradient 5.5–7.5 and membrane potential (valinomycin)) was “maximal within one minute”.

For `CCN(CC)Cc1cc(Nc2ccnc3cc(Cl)ccc23)ccc1O` [amodiaquine], the “competition” value on PfCRT 7G8 [1] was “effectively competed”.

As for `NCCCC[C@H](N)C(=O)O` [lysine], the “competition” value on PfCRT 7G8 [1] is given as “effectively competed”.

Consider `CCNCCCC(C)Nc1ccnc2cc(Cl)ccc12` (stereo not drawn) [md-CQ, monodesethyl-chloroquine], for which the IC50 in data set [3] came out at 919 ± 125 nM; in data set [4], 47.8 ± 2.5 nM; in data set [5], 36.5 ± 2 nM; in [6], 1800 ± 199 nM; in data set [7], 48.6 ± 3.1 nM.

On to `COc1ccc(CCN(C)CCCC(C#N)(c2ccc(OC)c(OC)c2)C(C)C)cc1OC` (stereo not drawn) [verapamil], for which the “inhibition of [3H]-CQ and [3H]-Arg uptake (in words)” value against PfCRT 7G8 [2] is on record as “partial to strong inhibition”.

`OCCS` [β-mercaptoethanol]: the IC50 on PfCRT 7G8 [2] (setting [12]) is 1.24 ± 0.14 mM; at PfCRT 7G8+C289A, 2.58 ± 0.39 mM; on PfCRT 7G8+C301A (setting [12]), 4.17 ± 0.16 mM. In addition, the “remaining [3H]-CQ transport activity” value at PfCRT 7G8+C301A (compared to the activity in the absence of the reducing agent) was 60.2 ± 8.2%.

B1: Fab CTC (Fab, V domains shown)
VH: EVQLVESGGGLVQPGGSLRLSCAASGFNVSYSYIHWVRQAPGKGLEWVASIYPYSGYTSYADSVKGRFTISADTSKNTAYLQMNSLRAEDTAVYYCARYGSNYSFWYRGSSVTYAIDYWGQGTLVTVSS
VL: DIQMTQSPSSLSASVGDRVTITCRASQSVSSAVAWYQQKPGKAPKLLIYSASSLYSGVPSRFSGSRSGTDFTLTISSLQPEDFATYYCQQSSTWPITFGQGTKVEIK
For B1, the figures for the IC50 in [8], in [9] and in [10] were 150 nM, 200 nM and 180 nM, respectively.

B2: PfCRT 7G8 (Plasmodium falciparum 7G8) (protein)
chain: MKFASKKNNQKNSSKNDERYRELDNLVQEGNGSRLGGGSCLGKCAHVFKLIFKEIKDNIFIYILSIIYLSVSVMNTIFAKRTLNKIGNYSFVTSETHNFICMIMFFIVYSLFGNKKGNSKERHRSFNLQFFAISMLDACSVILAFIGLTRTTGNIQSFVLQLSIPINMFFCFLILRYRYHLYNYLGAVIIVVTIALVEMKLSFETQEENSIIFNLVLISSLIPVCFSNMTREIVFKKYKIDILRLNAMVSFFQLFTSCLILPVYTLPFLKQLHLPYNEIWTNIKNGFACLFLGRNTVVENCGLGMAKLCDDCDGAWKTFALFSFFDICDNLITSYIIDKFSTMTYTIVSCIQGPALAIAYYFKFLAGDVVREPRLLDFVTLFGYLFGSIIYRVGNIILERKKMRNEENEDSEGELTNVDSIITQ
B2: in data set [11], the Km is 1.30 ± 0.20 µM and the maximal velocity (Vmax) was 189.2 ± 9.1 nmol/mg/min.
